Bioassay records from PubChem.
LGR2 antag – blocks bursicon-induced cAMP signaling via Drosophila LGR2; HEK293 LGR2, CRE-luciferase, bursicon-stimulated, 4 h; inhibition, % at 9.99 µM; 0.35% of 380,000 active;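 active = drop in luminescence signal, shown as inhibition above about 50% in the replicate tests, limit read from the data, passing the limit was not always enough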;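 note: agonist challenge used bursicon conditioned medium at about half maximal strength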
TWEAK Fn14 block – TWEAK-Fn14 signaling inhibition; TWEAK-stimulated Fn14 reporter cells, luciferase luminescence, 8 h; inhibition, % at 10 µM; 2% of 360,000 active; in the data active = inhibition above about 50%
CaV13 FRET inh – Primary screen for inhibitors of IQ motif and Ca2+-dependent inactivation inhibitor domain binding in CACNA1D, Förster resonance energy transfer in living cells, …; 0.098% of 340,000 active; HEK cells, CFP/YFP FRET ICDI-IQ, plate reader, 10 min; percent FRET-ratio fall versus neutral wells; inhibition, % at 12.3 µM; AID 743397;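 active = mean replicate inhibition of at least 30% and at least 1% of replicates passing that level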
XiGFP reactiv – X-chromosome reactivation activator; XiGFP mouse fibroblasts, % GFP-positive cells imaging, 3 d; cells co-treated with 5-aza-dC sensitizer; scaled so ellipticine positive control = 100%; activation, % at 7.58 µM; 0.055% of 360,000 active;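 active = mean normalized replicate activation at least 10% and every replicate at or above 10%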
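System: 68-5-11 XiGFP fibroblast line | Buffer or medium: DMEM containing 5-aza-dC | Compound: Single point | Times: Compounds 3 days, fix/stain 15 min at room temperature | Benchmarks: Positive control ellipticine, 6 µM final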
TROY NFkB inh – TROY signaling inhibition. Q293 LMP1-TROYcd NF-kB luciferase reporter, 4 h. inhibition, % at 10 µM. 0.98% of 360,000 active. AID 1347056;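 active = compounds whose plate-normalised and pattern-corrected inhibition of the luciferase reporter signal at the single screening dose is 50% or more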
Numbers stand for hits; – = inactive; · = no result given. Only some compounds are listed: those with a hit (about 2% of all), similar ones and a draw of the others.

SMILES	LGR2 antag	TWEAK Fn14 block	CaV13 FRET inh	XiGFP reactiv	TROY NFkB inh
O=C(c1ccc2c(=O)n(Cc3ccc(Cl)cc3)c(=S)[nH]c2c1)N1CCCC1	–	–	–	–	–
CCc1ccc(/C=C2\SC(=S)N(CCCC(=O)NC3=NCCS3)C2=O)cc1	–	92	–	–	77
CC[C@@H](C(=O)[C@@H](C)[C@@H](O)[C@H](C)[C@@H]1O[C@@H]([C@@H](CC)C(=O)O)CC[C@@H]1C)[C@H]1O[C@]2(C=C[C@@H](O)[C@]3(CC[C@@](C)([C@H]4CC[C@](O)(CC)[C@H](C)O4)O3)O2)[C@H](C)C[C@@H]1C	·	55.6	–	–	50.9
C1CCC(c2nn3c(-c4n[nH]c5c4CCC5)nnc3s2)CC1	·	–	–	·	–
CCC(=O)N(C1=C(NC)C(=O)c2ccccc2C1=O)C(C)C	–	61	–	–	–
CCNC(=O)C[C@H]1CC[C@@H]2[C@@H](COc3ccc(NC(=O)Nc4cccc(F)c4)cc3C(=O)N2C)O1	–	·	·	–	·
Cc1ccc(NC(=O)C2COc3ccccc3O2)cc1 (configuration not stated)	–	51	–	–	–
Cc1ccc(-c2nn(-c3ccccc3)cc2/C=C/C(=O)OCC(=O)NC2CC2)o1	–	–	–	–	56
Cn1c(Sc2ccc(Cl)cc2)c(C=O)c2ccccc21	·	80.1	–	·	55.0
Cn1c(C(C#N)C(=O)c2sc3ccccc3c2Cl)nc2ccccc21 (configuration not stated)	·	–	–	·	–
COc1ccc(-c2csc(NC(=O)CSc3nc(C)cs3)n2)cc1	·	–	–	·	–
COc1ccc(N=N/C(=C\O)C(=O)c2cccs2)cc1	–	68.9	–	–	–
Cc1ccccc1N(CC(=O)NCc1ccc2c(c1)OCO2)C(=O)C1CSC(=O)C1 (configuration not stated)	–	50	–	–	–
CN1CCN(S(=O)(=O)c2ccc(NC(=O)Nc3cccc(Cl)c3)cc2)CC1	·	–	–	·	–
C[C@]12c3[nH]c4ccc(Cl)cc4c3CCN1C(=O)[C@@H](CC(=O)NCCCn1ccnc1)C[C@@H]2C(=O)N1CCCCC1	–	–	–	–	–
CC(C(=O)NC1CCCc2ccccc21)N1CCN(c2ccc(F)cc2)CC1 (configuration not stated)	–	–	–	–	–
COc1ccc(Nc2ncc(C(=O)N3CCN(c4ccc(F)cc4)CC3)c3ccccc23)cc1	·	53	–	·	–
Cc1c(C)c2ccc(OCC(=O)Nc3nccs3)cc2oc1=O	56	90	–	–	–
Cc1ccc(NC2=Nc3ccccc3CC2)cc1	·	72	·	·	61
O=C1OC(c2ccc(O)cc2)(c2ccc(O)cc2)c2ccccc21	–	–	–	–	–
COc1ccc(CCNC(=O)c2nnn(-c3ccc4c(c3)OCCO4)c2N)cc1OC	·	97	–	·	87
O=C(O)C[C@@H]1C[C@@H]2c3cc(NC(=O)C4CCC4)ccc3O[C@@H]2[C@H](CO)O1	–	·	·	–	·
COc1ccc(C(C)=O)cc1CSc1nnc(Nc2ccc(C)cc2)s1	·	63	–	–	–
O=C1/C(=C/c2ccc(N3CCOCC3)o2)SC(=Nc2ccccc2)N1CCc1c[nH]c2ccccc12	·	90.5	·	·	–
O=C1Nc2ccccc2N(O)N1c1cc(-c2ccccc2Cl)no1	·	55.1	–	·	–
SMILES	LGR2 antag	TWEAK Fn14 block	CaV13 FRET inh	XiGFP reactiv	TROY NFkB inh
CN1CCN(C(=O)c2ccccc2N(Cc2ccccc2)S(C)(=O)=O)CC1	·	72	–	·	–
O=C1Nc2ccccc2N(O)N1c1cc(-c2cccc(Cl)c2)no1	·	–	–	·	–
C/C=C/c1ccc([C@H]2[C@@H](CO)N(C(C)=O)C23CN(C(=O)c2ccccc2)C3)cc1	–	·	·	–	·
COc1ccc(NC(=O)N(C)C[C@@H]2Oc3ccc(NC(=O)Cc4cn(C)c5ccccc45)cc3C(=O)N([C@@H](C)CO)C[C@H]2C)cc1	–	·	·	–	·
Clc1ccc(-c2nc(-c3ccccn3)no2)cc1Cl	·	80	·	·	–
CCSc1nc2ccccc2n1CC(N)=O	·	–	–	·	–
CC(C)NC(=O)N(C)C[C@@H]1Oc2ccc(NS(C)(=O)=O)cc2C(=O)N(C)C[C@H]1C	·	·	·	–	·
COc1cccc(CNC(=O)c2cc(S(=O)(=O)N3CCOCC3)cn2C)c1	–	–	–	22.7	–
COCCNC(=O)[C@@H]1[C@@H](CO)[C@@H]2Cn3c(ccc(-c4ccccc4F)c3=O)[C@@H]2N1C(=O)C1CCCC1	–	·	·	–	·
COCCN1CCN(C(=O)c2cc(COc3ccc(F)c(F)c3)on2)CC1	–	77	–	–	–
Cc1ccccc1Cn1nnc2c1C(=O)c1ccccc1C2=O	·	–	–	·	50.1
COc1ccccc1CNC(=O)C[C@@H]1CC[C@@H]2[C@H](COC[C@@H](O)CN2C(=O)Nc2ccccc2)O1	–	·	·	–	·
O=C1C=CC(O)(c2cc(=O)c3c(O)cc(O)cc3o2)C=C1	89.3	92.2	–	–	–
Cc1ccc(S(=O)(=O)Nc2ccc3c(c2)CC(=O)N([C@H](C)CO)C[C@@H](C)[C@@H](CN(C)S(C)(=O)=O)O3)cc1	–	·	·	–	·
COc1cccc(/C=N/NC(=O)c2ccccc2)c1OS(=O)(=O)c1ccccc1	–	76	–	–	–
COc1ccc(C#Cc2ccc3c(c2)[C@H]2[C@H](CCN2C(=O)NC(C)C)[C@H](CO)N3C)cc1	–	·	·	–	·
CN1C(=O)c2cc(NC(=O)c3ccc(F)c(F)c3)ccc2OC[C@@H]2O[C@@H](CC(=O)N3CCOCC3)CC[C@@H]21	–	·	·	–	·
COc1ccc(CNC(=O)C[C@H]2C[C@H]3c4cc(NC(=O)CC5CC5)ccc4O[C@H]3[C@@H](CO)O2)cc1	–	·	·	–	·
C[C@@H]1CCCCO[C@@H](CN(C)Cc2ccncc2)[C@H](C)CN([C@@H](C)CO)C(=O)c2cc(NC(=O)Nc3ccc(F)cc3)ccc2O1	–	·	·	–	·
COc1cc2c(cc1OC)CN(c1ccc(C(F)(F)F)cn1)CC2	–	51	–	–	–
O=C(C#Cc1ccccc1)Nc1ccc(F)cc1	–	–	–	–	–
O=[N+]([O-])c1cccc(-c2csc(N/N=C/c3cccc(O)c3)n2)c1	–	58.1	–	–	51.3
COc1ccc(/C=C/C(=O)c2cc(F)ccc2OC(=O)c2ccccc2C)cc1OC	–	52.9	–	–	–
COc1cc(/C=C/C(=O)OCC(=O)NC(C)c2ccccc2)cc(OC)c1OC (configuration not stated)	–	57	–	–	–
Cc1ccc2c(c1)/C(=C/c1ccccc1F)C(=O)N2	–	–	–	–	–
Cc1ccc([N+](=O)[O-])cc1N=Nc1c(-c2ccc([N+](=O)[O-])cc2)[nH]n(C(N)=S)c1=O	·	81	·	·	64
CCc1ccccc1NC1Nc2cc(C)nn2S1 (configuration not stated)	–	57	–	–	–
CO[C@H]1CN(C)C(=O)c2cc(NC(=O)C3CC3)ccc2OC[C@H](C)N(CC2CCOCC2)C[C@@H]1C	–	·	·	–	·
